In ChEMBL document CHEMBL1134174, “Anti-Helicobacter pylori agents endowed with H2-antagonist properties” (2001) one finds MIC, MIC50 and MIC90 data, which are given here for five compounds.

Holding throughout (format): functional
In assay [1] the test system is Helicobacter pylori. As to the kind of experiment: Minimal concentration needed to inhibit Helicobacter pylori strain.
Assay [2] relates to Helicobacter pylori. Briefly: Inhibitory activity was determined against 102R strain of Helicobacter pylori.
For assay [3], the system named is Helicobacter pylori. Briefly: Inhibitory activity was determined against NCTC-11637 strain of Helicobacter pylori.
The subject of assay [4] is Helicobacter pylori. Briefly: Minimal concentration needed to inhibit 50% of Helicobacter pylori strain. The gist of the method: (§1)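 Agar dilution MICs on 20 clinical H. pylori strains, two metronidazole resistant, in Columbia agar with horse serum and yeast extract. DMSO solutions diluted twofold serially in agar. Inocula at 0.5 McFarland in Wilkins Chalgren broth, incubated 37 C for 72 h, 10% CO2, microaerobic. MIC50/MIC90 taken as the lowest concentration inhibiting 50% or 90% of strains.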

Assay [5] relates to Helicobacter pylori. Briefly: Minimal concentration needed to inhibit 90% of Helicobacter pylori strain. The gist of the method: as §1
Assay [6] has as its system Helicobacter pylori. Briefly: Minimal concentration needed to inhibitH. pylori strain.

SMILES strings stand for the structures. In brackets after ≈: the same amount, converted by molar mass.

One may read the MIC as the lowest concentration that inhibits growth of the organism. Read a high MIC as a less susceptible organism. The MIC50 is the lowest concentration that inhibits either 50% of growth or 50% of the strains tested, depending on the study. A lower MIC50 goes with greater potency. By MIC90 is commonly meant the lowest concentration that inhibits either 90% of growth or 90% of the strains tested, depending on the study. Low readings indicate higher susceptibility, high ones lower susceptibility. Regarding `N#C/N=[N+](\[O-])c1ccc(C(=O)NCC/N=C(\NC#N)NCCCOc2cccc(CN3CCCCC3)c2)cc1`, the minimal inhibitory concentration (MIC) with Helicobacter pylori [1] is 0.25 µg/mL (≈ 0.47 µM); against Helicobacter pylori [2] it was 8 µg/mL (≈ 15 µM); with Helicobacter pylori [3] it was 16 µg/mL (≈ 30.1 µM). In the assay on Helicobacter pylori [4], the MIC50 was 8 µg/mL (≈ 15 µM). Moreover, in the assay on Helicobacter pylori [5], the MIC90 came to 16 µg/mL (≈ 30.1 µM).
As for `N#C/N=[N+](\[O-])c1ccc(C(=O)NCCCC/N=C(\NC#N)NCCCOc2cccc(CN3CCCCC3)c2)cc1`, the MIC turned out to be 0.25 µg/mL (≈ 0.447 µM) with Helicobacter pylori [6], 8 µg/mL (≈ 14.3 µM) against Helicobacter pylori [2] and 4 µg/mL (≈ 7.15 µM) with Helicobacter pylori [3]. Further, in the assay with Helicobacter pylori [4], the MIC50 was found to be 2 µg/mL (≈ 3.57 µM). The compound further came in with an MIC90 with Helicobacter pylori [5] of 4 µg/mL (≈ 7.15 µM).
Turning to `N#C/N=[N+](\[O-])c1ccc(C(=O)NCCCCCC/N=C(\NC#N)NCCCOc2cccc(CN3CCCCC3)c2)cc1`, the MIC with Helicobacter pylori [6] worked out at 0.25 µg/mL (≈ 0.425 µM); in the assay with Helicobacter pylori [2] it was 2 µg/mL (≈ 3.4 µM); in the assay on Helicobacter pylori [3], 1 µg/mL (≈ 1.7 µM). Further, in the assay with Helicobacter pylori [4], the MIC50 amounted to 1 µg/mL (≈ 1.7 µM). Moreover, in the assay on Helicobacter pylori [5], the MIC90 stood at 2 µg/mL (≈ 3.4 µM).
Take `N#C/N=[N+](\[O-])c1ccc(C(=O)O)cc1`: the minimum inhibitory concentration (MIC) against Helicobacter pylori [6] was below 0.0039 µg/mL; in the assay with Helicobacter pylori [2] it was 0.031 µg/mL (≈ 0.162 µM); against Helicobacter pylori [3], 0.0078 µg/mL (≈ 0.0408 µM). For the same compound, the MIC50 against Helicobacter pylori [4] is 0.016 µg/mL (≈ 0.0837 µM). Further, in the assay on Helicobacter pylori [5], the MIC90 came out at 0.031 µg/mL (≈ 0.162 µM).
Regarding `Cc1ncc([N+](=O)[O-])n1CCO` [METRONIDAZOLE], the minimum inhibitory concentration (MIC) against Helicobacter pylori [6] was determined as 0.031 µg/mL (≈ 0.181 µM); against Helicobacter pylori [2] it was 8 µg/mL (≈ 46.7 µM); against Helicobacter pylori [3], 16 µg/mL (≈ 93.5 µM). Also, in the assay with Helicobacter pylori [4], the MIC50 came out at 0.25 µg/mL (≈ 1.46 µM). For the same compound, the MIC90 with Helicobacter pylori [5] was 8 µg/mL (≈ 46.7 µM).
